The record followed here is ChEMBL document CHEMBL4513216, “Probing the Open Global Health Chemical Diversity Library for Multistage-Active Starting Points for Next-Generation Antimalarials” (ACS Infect Dis, 2020).

The data set can be described thus: Toxicity liver stage against HepG2, at 10uM. The data set is classed as cell-based. Further details: test concentration 10 uM, cell line HepG2-A16-CD81EGFP. The following applies: human, HepG2-A16-CD81EGFP cells; read-out: INHIBITION
In outline: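 Uninfected HepG2-A16-CD81EGFP cells, 3 × 10^3 per well, 1536-well, plated on prespotted compound at 10 μM final, parasite-free screening media added to match infected plates; puromycin 10 μM positive, DMSO 0.5% negative; run in parallel with 48 h PbLuc assay at 37 °C, 5% CO2; viability by CellTiter-Glo luminescence, normalized to controls.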
On to `CS(=O)(=O)N1CCN(C(=O)CN2CCCc3c(F)cc(F)cc32)CC1`, for which the cytotoxicity at 10 µM is -1.52%. In the case of `Cc1nc(C)c(CN2CCOC[C@H](Oc3cnccn3)C2)s1`, the cytotoxicity at 10 µM is -5.33%. The value for `Cn1cnc2cc(NC(=O)c3n[nH]c4c3CCC4)ccc21` was -0.806%. Then `O=C(c1nnn(-c2ccc(F)cc2)n1)N(CCO)Cc1ccccc1`, with 1.56%; and `Cc1c[nH]nc1C1CCN(C(=O)CC2CCCC2)C1` (stereo not given), with -4.15%. Then `COc1cccc(C(=O)Nc2ccc(OCCC(N)=O)cc2)c1OC`, with 4.19%; and `CCOc1ccc(NC(=O)c2cccc(OC)c2OC)cc1`, with 1.64%. For `NC(=O)CS(=O)(=O)Cc1ccc(OCc2ccc(F)cc2)cc1`, the cytotoxicity at 10 µM amounted to 4.93%. The value for `CCN(CC(C)C#N)C(=O)c1cccc(COc2ccc(C)nc2)c1` (stereo not given) was 5.8%; that for `COc1cc(NC(=O)c2cccc(N(C)C)c2)cc(OC)c1` was 0.03%; that for `CC(=O)Nc1cc(-c2cccc(F)c2F)n[nH]1` was -0.305%. On to `CN(CC(=O)Nc1ccccc1)C(=O)CN(C)c1ccc(Cl)cn1`, for which the cytotoxicity at 10 µM was -1.83%.

Take `Cn1cc(N2CCN(c3ccc(C#N)cc3F)CC2=O)cn1`: the cytotoxicity at 10 µM is -2.14%. As to `NC(=O)NC1(C(=O)N2CCc3c(Cl)cccc3C2)CCCCC1`, the cytotoxicity at 10 µM is -3.45%. Consider `Cc1ccc(F)c(CNc2ccn(CCC(N)=O)n2)c1`, for which the cytotoxicity at 10 µM is -4.75%.

`O=C(c1csnn1)N1CCc2ccccc21`: the cytotoxicity at 10 µM came to 5.35%.

`Cc1ncc2c(n1)CCN(Cc1nc(Cc3ccccc3)no1)C2`: the cytotoxicity at 10 µM came out at 0.414%.

As for `COc1ccc(C)cc1CN1CCN(Cc2nccn2C)CC1`, the cytotoxicity at 10 µM amounted to 5.5%. Then `CCC(CC)(CNC(=O)OC(C)(C)C)NC(=O)C1CC1`, with -0.708%; and `Cc1cnn(CCNC(C)C(=O)Nc2ccc(Cl)cn2)c1` (stereo not given), with 0.858%; and `COC(=O)c1cc(NC2CCN(CC(F)(F)F)C2=O)ccc1C` (stereo not given), with -0.812%.

On to `Cc1ocnc1C(=O)Nc1ccc(-c2nnc(N(C)C)o2)cc1`, for which the cytotoxicity at 10 µM was determined as 5.49%. Then `COc1cc(Cl)ccc1C(=O)NCC(=O)Nc1nccs1`, with 6.62%; and `CCN(Cc1ccco1)C(C)c1nc(C(C)C)no1` (stereo not given), with 15.6%; and `CCOc1ccccc1C(=O)N(C)C(C)c1ccc(S(C)(=O)=O)cc1` (stereo not given), with 12.9%. As for `CSCc1cc(F)ccc1CNC(=O)N1CCCC1`, the cytotoxicity at 10 µM was found to be 5.58%. The value for `O=C(c1csc(-c2ccco2)n1)N1CCOc2ncccc21` was 10.2%; that for `Cc1noc(C)c1C(=O)NCCN1CCN(c2ccccc2)CC1` was -10.8%; that for `COC1CCN(C(=O)c2csc(-c3ccccc3F)n2)CC1` was -5.6%. On to `CCc1nc(CCNC(=O)NC2CCSCC2)cs1`, for which the cytotoxicity at 10 µM is -5.55%. Regarding `Cc1ccccc1-n1cnnc1SCC(=O)NCC1CCCO1` (stereo not given), the cytotoxicity at 10 µM was -1.15%.

Take `CCCNC(=O)CNc1cc(C(=O)NCC(F)(F)F)cc(F)c1C`: the cytotoxicity at 10 µM stood at 10%. Then `N#Cc1ccc(N2CCCC2Cn2cccn2)nc1` (stereo not given), with 6.55%. As to `CCNC(=O)NC(C)(C)C(=O)NCc1cccc(N2CC=CC2)c1`, the cytotoxicity at 10 µM is 7.35%. The value for `CCC1CN(Cc2c(O)ccc3oc4c(c23)CCCC4)CCO1` (stereo not given) was 2.03%.

For the compound `O=C(CCNc1ncccn1)NCc1cccc(OC(F)F)c1`, the cytotoxicity at 10 µM is -1.75%.

As for `Cc1nn(C)c(N2CCOCC2)c1CNCC1CCS(=O)(=O)C1` (stereo not given), the cytotoxicity at 10 µM is -2.09%. Then `CC(=O)Nc1cc(C(=O)Nc2cc(CC(C)(C)C)nn2C)ccc1F`, with 0.388%; and `CCCOc1cccc(NC(=O)NC2CCc3nc(C)nn3C2)c1` (stereo not given), with -1.65%.

Consider `O=C(c1cn(-c2cccc(Cl)c2F)nn1)N1CCCSCC1`, for which the cytotoxicity at 10 µM turned out to be 3.98%. As for `N#Cc1cccc(CNC(=O)C2=NN(c3ccccc3)C(=O)CN2)c1`, the cytotoxicity at 10 µM is -3.44%. With `Cc1cc(C)n(-c2ccc(N3CCC4(CC3)OCCO4)nc2)n1`, the cytotoxicity at 10 µM is -4.84%. As for `O=C(CSc1ccc2c(c1)OCCO2)NS(=O)(=O)c1cccs1`, the cytotoxicity at 10 µM was -3.13%.

As for `CC(Oc1ccc(S(C)(=O)=O)cc1)C(=O)NC(N)=O` (stereo not given), the cytotoxicity at 10 µM was -5.69%. Take `Cc1cc(NC(=O)NCCc2ccc(S(N)(=O)=O)cc2)n(C)n1`: the cytotoxicity at 10 µM is -3.39%. The value for `CNC(=O)CN(C)Cc1ccc(F)cc1Cl` was -2.9%. As for `O=C(CSc1ccc2c(c1)OCCO2)NS(=O)(=O)c1cccnc1`, the cytotoxicity at 10 µM is -5.72%.

Take `COc1cc(NC(=O)c2cscn2)ncn1`: the cytotoxicity at 10 µM was found to be 3.12%. The value for `CCc1nc(C2CCCN(c3ncccn3)C2)no1` (stereo not given) was -0.996%; that for `COCCN1CCN(CC(=O)N(C)Cc2ccc(F)cc2)CC1C` (stereo not given) was -145%. For the compound `CN(C)C(=O)c1csc(-c2ccoc2)n1`, the cytotoxicity at 10 µM is -1.13%.

In the case of `OCC1(CNC2CCc3cc4c(cc32)OCCO4)CC1` (stereo not given), the cytotoxicity at 10 µM was -3.37%.

On to `CC(C)N(C(=O)c1csc(-c2ccoc2)n1)C1CCOCC1`, for which the cytotoxicity at 10 µM is -1.18%. Then `Cc1n[nH]c(C2CN(Cc3ncc(C(C)C)o3)CCO2)n1` (stereo not given), with -6.32%; and `O=S1(=O)CCC(c2nc(-c3cccc(Br)c3)no2)C1` (stereo not given), with 7.51%; and `COc1ccc(C(C)Nc2ncc(C(N)=O)cc2Cl)cc1F` (stereo not given), with 5.37%. Turning to `Cc1cc(CS(=O)(=O)NCC2CCCCC2)on1`, the cytotoxicity at 10 µM is -18.7%.

With `O=C(COCc1ccccc1Cl)N1CCN(c2ncccn2)CC1`, the cytotoxicity at 10 µM is 6.43%. The value for `CC(C)Nc1ccnc(-c2ccnc3c2ccn3C)n1` was -5.2%; that for `O=C(c1cnccn1)N1CCCC(Cn2cc(C3CC3)nn2)C1` (stereo not given) was -5.9%.

For the compound `COCCc1noc(-c2ccc(-c3cc[nH]n3)nc2)n1`, the cytotoxicity at 10 µM was -2.79%. `COCc1noc(-c2ccc(N(C)Cc3nccs3)nc2)n1`: the cytotoxicity at 10 µM was -1.57%. The value for `Cc1cccc(C2CCCN(C(=O)CN3CCOC3=O)C2)c1` (stereo not given) was -2.82%; that for `CC(C)Cc1cn(C2CCN(C(C)CC3CC3)CC2)nn1` (stereo not given) was -2.9%; that for `CCCn1ncc(C(=O)N2CCN(C3CCSCC3)CC2)c1C` was -148%. The value for `O=C1CCCCN1CC(=O)N1CCCC(c2ccccc2)C1` (stereo not given) was -1.05%; that for `Cc1ccc(CCNc2ncnc3sc4c(c23)CCNC4)o1` was 3.94%; that for `Cc1ncc(CO)c(CN2CCCC2c2nc3c(C)cccc3[nH]2)c1O` (stereo not given) was 0.414%. Then `Cc1cccc2nc(-c3nc4c([nH]3)CCCNC4=O)cn12`, with 3.67%; and `NC1CCCc2nc(-c3ccccc3)ncc21` (stereo not given), with 4.93%.

As for `COC(C)(C)CC(C)NCc1nncn1C1CCCCC1` (stereo not given), the cytotoxicity at 10 µM is -2.87%. `COCCOCC(=O)N1CCC(c2ccccc2F)C1` (stereo not given): the cytotoxicity at 10 µM is -6.45%. Regarding `O=C(CN1C(=O)CCNC1=O)N1CCOC(c2ccc(F)cc2)C1` (stereo not given), the cytotoxicity at 10 µM stood at 5.11%. Regarding `O=C(CCc1nc(Cl)n[nH]1)N1CCC2(CCCN(CC3CCC3)C2=O)C1` (stereo not given), the cytotoxicity at 10 µM was -5.3%. Turning to `O=C1CC2(CCCC2)CN1CCOc1ccc(F)cc1`, the cytotoxicity at 10 µM came out at 1.05%. Then `O=C(c1cnccn1)N1CCCC(Cn2cc(C3CCCC3)nn2)C1` (stereo not given), with -4.86%. Then `Cc1cc(C(=O)N2CCCC3(C=Cc4ccccc4O3)CC2)cc(=O)[nH]1` (stereo not given), with 8.06%. Turning to `O=C1CCC2(CCCN(C(=O)c3ccc[nH]3)C2)CN1Cc1cccnc1` (stereo not given), the cytotoxicity at 10 µM was determined as 9.88%.

Turning to `CCN(C)CC(C)Cn1cnc(-c2ccccc2)c1C` (stereo not given), the cytotoxicity at 10 µM is -3.06%. Take `Cc1cc(N2Cc3cnn(CCO)c3C2)nc(-c2ccccc2O)n1`: the cytotoxicity at 10 µM was -162%. Then `CCNC(=O)[C@@H]1C[C@H](N)CN1c1cc(C(F)(F)F)nc(N(C)C)n1`, with -14.1%; and `O=C(Nc1ccc(-c2nc3c([nH]2)CCNC3)cc1)N1CCCC1`, with -4.36%; and `CCOc1ccc(-c2ccc3c(c2)OCO3)cc1C(N)=O`, with 5.17%. For the compound `Cc1cc(-c2nc(-c3ccccn3)nn2C2CCN(C)CC2)nc(C)n1`, the cytotoxicity at 10 µM is -3.14%. Take `COCCN(Cc1sccc1C)C(=O)C1CCCN(C(N)=O)C1` (stereo not given): the cytotoxicity at 10 µM is -4.7%. Then `O=c1c2cccc(F)c2ncn1CCN1CCOCC1`, with 2.53%; and `CCNC(=O)c1ccnc(CC2COc3c(cccc3OC)C2)c1` (stereo not given), with 0.441%.

Consider `O=C(N[C@H]1COC[C@@H]1N1CCCC1)c1c[nH]nc1C1CCCCC1`, for which the cytotoxicity at 10 µM was -5.59%. Then `O=C(NC1CC1)C1CNCCN1C(=O)CCc1ccc2c(c1)OCO2` (stereo not given), with -0.766%; and `COc1ccccc1C1CCN(C(=O)CN2C(=O)OC(C)(C)C2=O)CC1`, with 8.12%.

For the compound `O=C(NCCCc1ccco1)c1ccc(N2CCOCC2)cc1`, the cytotoxicity at 10 µM is -5.54%. The value for `O=C(CCC(=O)N1CCC(Cc2ccc(CO)cc2)C1)c1ccccc1` (stereo not given) was 0.727%; that for `Cc1ccsc1CNC(=O)NC(C)c1ccc2c(c1)CCC(=O)N2` (stereo not given) was 5.31%; that for `CC(NC(=O)NCCCN1CCc2ccccc2C1)c1nncn1C` (stereo not given) was -2.6%.

Take `Cc1ccc(NC(=O)NCCCn2nc3ccccn3c2=O)cc1`: the cytotoxicity at 10 µM is -19.1%. Then `O=C(COc1ccc(Cl)cc1)N1CCN(c2cnccn2)CC1`, with -20.4%. In the case of `Cc1cnc(C(=O)N2CCC(C(=O)c3cc(F)ccc3F)CC2)cn1`, the cytotoxicity at 10 µM was -5.88%. Then `Cc1nc(CN2CCCC(NCC(=O)Nc3cccnc3)C2)no1` (stereo not given), with 0.0757%. Then `O=C1CC2(CCN(Cc3cccnc3)C2)CN1c1cccc(F)c1` (stereo not given), with -147%; and `O=c1ccc2c(n1Cc1cccnc1)CCN(Cc1ccoc1)CC2`, with -140%.
